{"source": "paper PMC2793091", "about": "(Biochemistry, 2009)", "key": {"VAChT": {"system": "VAChT", "conditions": "cited from earlier work"}, "[1]": {"conditions": "pH 10"}, "[2]": {"assay": "Solubility in binding buffers at different pH"}, "[3]": {"conditions": "titration of (±)-vesamicol absorbance at 263 nm; cited from earlier work"}, "[4]": {"system": "postnuclear supernatant from cells not transfected with VAChT", "format": "binding, rat", "conditions": "five nM [3H]vesamicol", "summary_of_the_method": "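Postnuclear supernatant (1500g, 10 min) from untransfected PC12^A123.7 cells, in sucrose/HEPES/DTT buffer pH 7.4. 20 μg protein mixed with iso-osmolal MES/HEPES/AMPSO pH buffer. Started with [³H]vesamicol in potassium tartrate/HEPES/DTT buffer; 10 min, 23°. pH measured just before filtration. Two portions filtered, washed with ice-cold buffer containing 5 μM (±)-vesamicol, scintillation-counted, averaged. Nonspecific binding measured with 5 μM (±)-vesamicol.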"}, "sigma 1 receptors": {"system": "sigma 1 receptors", "conditions": "cited from earlier work"}, "sigma 2 receptors": {"system": "sigma 2 receptors", "conditions": "cited from earlier work"}}, "note": "Where two headings read alike, the source gives them in different places.", "data": [{"compound": "Nc1cccc2c1CC(N1CCC(c3ccccc3)CC1)C(O)C2", "note": "(racemic) [(±)-ABV, (±)-aminobenzovesamicol]", "values": [{"measurement": "potency relative to (±)-vesamicol", "setting": "VAChT", "result": "about 1000 fold"}, {"measurement": "solubility", "setting": "[1]", "result": "soluble"}]}, {"compound": "(±)-trans-2-(4-phenylpiperidino)cyclohexanol [(±)-vesamicol]", "values": [{"measurement": "solubility", "setting": "[2]; 200 μM, pH 10 (data not shown)", "result": "not soluble"}, {"measurement": "solubility", "setting": "[2]; 1 mM, acidic and neutral pH", "result": "soluble"}]}, {"compound": "(−)-[^3H]trans-2-(4-phenylpiperidino)cyclohexanol [[^3H]vesamicol]", "values": [{"measurement": "pKaves (protonated vesamicol)", "setting": "[3]", "result": "9.0 ± 0.1"}, {"measurement": "\"specific-nonspecific\" binding", "setting": "[4]; high pH", "result": "~ 0.4 pmol/mg"}, {"measurement": "\"specific-nonspecific\" binding", "setting": "[4]; low pH", "result": "essentially no"}]}, {"compound": "(−)-trans-2-(4-phenylpiperidino)cyclohexanol [(−)-vesamicol]", "values": [{"measurement": "affinity relative to VAChT", "setting": "sigma 1 receptors", "result": "only somewhat less than for VAChT"}, {"measurement": "affinity relative to VAChT", "setting": "sigma 2 receptors", "result": "only somewhat less than for VAChT"}, {"measurement": "pKaves (protonated vesamicol)", "setting": "[3]", "result": "9.0 ± 0.1"}]}]}
